System: MS2 coat protein
Assay: apparent Kd, MS2 coat protein; higher = weaker binding; RNA-MaP array; FMN 200 µM where present
Summary of the method: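 Stalled E. coli RNA polymerase transcribed each design on Illumina sequencing-chip clusters. The clusters were titrated with SNAP-549-labelled MS2 coat protein, starting at 0.7 or 1.5 nM and doubling up to 3 µM, first without ligand and then with constant ligand, in 100 mM Tris-HCl pH 7.5, 80 mM KCl, 4 mM MgCl2, BSA, DTT, yeast tRNA and Tween-20. Green signal was normalised to red-channel RNA signal and to the control-cluster median Fmax. The apparent Kd is the median of filtered binding-curve fits made for each cluster.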

[1] = designed as: ON switch for flavin mononucleotide, no ligand
[2] = ligand present: flavin mononucleotide, designed as: ON switch for flavin mononucleotide
[3] = designed as: OFF switch for flavin mononucleotide, no ligand
[4] = ligand present: flavin mononucleotide, designed as: OFF switch for flavin mononucleotide

CGCAAGUAUACAUGAGGAUCACCCAUGUUUGAUAGGGUUUUCAGAAGGUACAAUUAGAGAUAGAGUAAGGAUAUGAAAUUUGCG
apparent Kd [1]: 125 nM
apparent Kd [2]: 24.7 nM

GAGUAGUUGGAAGGAUAUCGAUUGUUAUAGAAUCGAGAAGGUCCUAACAUGAGGAUCACCCAUGUAGGACUAUUCCUGUGUAUC
apparent Kd [1]: 11.3 nM
apparent Kd [2]: 9.64 nM

GUAGCUCAUGAGAAGGCGAUCAUGAAACAUGAUCGAGGAUAUCAUGUAAACAUGAGGAUCACCCAUGUAUGGGUAUUAUGCUAC
apparent Kd [1]: 126 nM
apparent Kd [2]: 47.1 nM

GGGCCCGGAGGAUAUACAUGAGGAUCACCCAUGUACCCGGGCCCUAUUGGGUUUGGGUGUAGAAGGCCGGGCCC
apparent Kd [3]: 15 nM
apparent Kd [4]: 15.3 nM

GGAUAGGACAGAGGAUAUACGUGCUAGAGAUACUAGCAAAAUUUCCUCACAUGAGGAUCACCCAUGUAGAAGGCUGUCCUAACG
apparent Kd [3]: 14.7 nM
apparent Kd [4]: 497 nM

CUGUGACGGUGCGCAAGUGGACGUAGAAGGGUCACAUGAGGAUCACCCAUGUGGGCCUGCUAGUGACAGGAUAUACGUUCGUAC
apparent Kd [3]: 13.7 nM
apparent Kd [4]: 38.3 nM

UAUAUAUAGUAAGGAUAUGUAAUUAUUUUGUAAACAGAAGGUACUGACAUGAGGAUCACCCAUGUUUUAGUGUGGGCAUGUAGA
apparent Kd [3]: 117 nM
apparent Kd [4]: 182 nM

GUUAUGUCAGGAUAUGCUUAUGAUGAGUGCUCAGACAUGAUGCAGAAGGGACAUGAGGAUCACCCAUGUACUGA
apparent Kd [3]: 25.4 nM
apparent Kd [4]: 63.9 nM

AAUUAAUUAAUACAUGAGGAUCACCCAUGUAAUUAUUAGAUCAAGGAUAUCAGCUCGUUUAGAGCUGAGAAGGUGAUCACAUGU
apparent Kd [1]: 373 nM
apparent Kd [2]: 109 nM

GUGAAGAUAGCAGGAUAUAUAUUUCCUACAUGAGGAUCACCCAUGUAGGUGAUCAGCCGAGUAAAGUAGAAGGGCUAUCUUUAC
apparent Kd [1]: 16.1 nM
apparent Kd [2]: 10.7 nM

UUUAAACAUGAGGAUCACCCAUGUCGUUCAAAUCAAGGAUAUCAAGCGUAUGCGCACGCUUGAGAAGGUGAAGCUC
apparent Kd [1]: 47.2 nM
apparent Kd [2]: 135 nM

UGGUGACGUGUAGGAUAUGGAGGUGGGUUUUGGCCAGAAGGACAUGAGGAUCACCCAUGUGGUAGAGGGUUGGCGGCGGCCCGU
apparent Kd [3]: 16.9 nM
apparent Kd [4]: 15.1 nM

AAUUAUUGAUGAGGAUAUUGUGGUGAAACACGACGAGAAGGCAUAUGUCACAUGAGGAUCACCCAUGUGAGCCUUGUGGAUAUA
apparent Kd [3]: 52 nM
apparent Kd [4]: 112 nM

UCCCAACAUGAGGAUCACCCAUGUAAGGAUAUCUUACUCAUGGACGUCCAUGAGGACCGGAGAAGGUACGUGUA
apparent Kd [3]: 19.4 nM
apparent Kd [4]: 19.8 nM

CGAUAUAUGAAGGGCGAAAGCCCACAUGAGGAUCACCCAUGUAGAAGGCGGGCCGCAACGCGGCCCGAGGAUAUAUAGUAUACA
apparent Kd [3]: 8.05 nM
apparent Kd [4]: 8.84 nM

UUCAUCAAUGAAGGAUAUCUAUGUCCAACAUGAGGAUCACCCAUGUUGAGGAUCACCUAUGUGUAGGAGAAGGUCAAUAUAACU
apparent Kd [1]: 8.56 nM
apparent Kd [2]: 8.54 nM

CUUAGACAUGAGGAUCACCCAUGUGAGGAUAUGAUGCGAUCGUGCUGACAUGAUCGCAUCAGAAGGCACAUAUG
apparent Kd [3]: 145 nM
apparent Kd [4]: 322 nM

CCGACGAAAGUCGAACGAUGUAGCAGAAGGACAUGAGGAUCACCCAUGUCAGCUGUAACAGCCAUGUAGGAUAUGCUACAUCGU
apparent Kd [3]: 4.28 nM
apparent Kd [4]: 5.85 nM

CACAUUUUAACAGGAUAUGUAUGGUUGCUUAUUAUUGCAAAUUCAAUUAUUACAGAAGGGUUAUACAUGAGGAUCACCCAUGUG
apparent Kd [1]: 26.5 nM
apparent Kd [2]: 16.8 nM

UUUGUAAUGUCAGGAUAUUUUAUAAGUCAUACUGAAGAAGGGAUAAUUAUACUCAUGUACAUGAGGAUCACCCAUGUUAAAUAU
apparent Kd [1]: 43.6 nM
apparent Kd [2]: 33.6 nM

AAGCGAGGGACAGGAUAUGCGGCGAAAUUCUCCGCAGAAGGGUCGACAUGAGGAUCACCCAUGUCCUUACGCUCCAAGUAGAGG
apparent Kd [1]: 324 nM
apparent Kd [2]: 467 nM

GGUGAAGCAGGAUAUGUGCCGAUAUACAUGAGGAUCACCCAUGUCAUGUAGGAACCGCGUAUAGAAGGGCUUCACC
apparent Kd [3]: 39.2 nM
apparent Kd [4]: 67.1 nM

CAGGUAGACUGAGGAUAUACAAUAAAGACCUAGUCUAUCUAGGUCUCUACAUGAGGAUCACCCAUGUAGAAGGCAGUCUGCCUG
apparent Kd [3]: 16 nM
apparent Kd [4]: 18.3 nM

AAAAAAAAAAGAGAGGAUAUCCAAAAAAAAACAUGAGGAUCACCCAUGUAAAAAAAAAAAAAAUGGGAGAAGGCUCAAAAAAAAAA
apparent Kd [1]: 89.7 nM
apparent Kd [2]: 23.2 nM

UGAACCAUGACAUGAGAUGACAUGAGGAUCACCCAUGUGUACAAGGAUAUGUUGGUCGACGAUCGGCAGAAGGUGUAAUGGGAU
apparent Kd [3]: 58.9 nM
apparent Kd [4]: 196 nM

UUGAUAAGGAGAGGAUAUGGACAUGAGGAUCACCCAUGUACAUGGGAAUAUUUACUGAAUUUUUACUAGAAGGCUUACAUAUUU
apparent Kd [3]: 15.8 nM
apparent Kd [4]: 12.4 nM

AACAUGUCAGGAUAUAUGACAUGGCUCUUCGGAGCAAGCUCAUAGAAGGGACAUGAGGAUCACCCAUGUAGAGC
apparent Kd [3]: 21.1 nM
apparent Kd [4]: 25.2 nM

AUUUGACACGUAGGAUAUCGCUCAAAUUUAACACGAGAAGGACGAACAUGAGGAUCACCCAUGUAACAUGGAGUAGUUUAUUUG
apparent Kd [3]: 76.6 nM
apparent Kd [4]: 111 nM

CGUUGUUCCGCAGGAUAUGCAUUGGAUUACAAUGCAGAAGGGCGAUAACAUGAGGAUCACCCAUGUGUGGACAAUAAGGAAGAG
apparent Kd [1]: 811 nM
apparent Kd [2]: 62.1 nM

UGUCGGAGCAGAGGAUAUUACAUGAGGAUCACCCAUGUAUGAACCAAUAGCUGGAAACUGCAAUGUAAGAAGGCUGCUCCGACA
apparent Kd [3]: 11.9 nM
apparent Kd [4]: 107 nM

UUAAUCUAUACAGGAUAUCCAUACGCUGCAUACGGAGAAGGGUAACAAUCAUGAGGACAUGAGGAUCACCCAUGUUCUGAGCAU
apparent Kd [1]: 11.7 nM
apparent Kd [2]: 10.7 nM

UUUACAUGAGGAUCACCCAUGUUAAAAUAAUUAAUUAUAAGUGAGGAUAUAUAAAUUAUAAAAUUGUAGAAGGCACUGGGUAUC
apparent Kd [1]: 47.9 nM
apparent Kd [2]: 44.5 nM

UGAUCCCAUGUCAGGAUAUAGAGGCGGUAGCCUGGCUAGAAGGGACAUGAGGAUCACCCAUGUCGGUUCUUGCC
apparent Kd [3]: 35.5 nM
apparent Kd [4]: 21.3 nM

CUUCAACAAGGAUAUGCCAUGGAUCGACACUGUUACGCGAAACAUGAGGAUCACCCAUGUAGAAGGUGUUGAGA
apparent Kd [3]: 78.5 nM
apparent Kd [4]: 96.2 nM

GGUGCUAUGUAGAAGGCAGAUCUGAUUCAGAUCUGAGGAUAUACAUGAGGAUCACCCAUGUUAUGCACCAGCACGAGAGUGCAA
apparent Kd [3]: 7.12 nM
apparent Kd [4]: 12.8 nM

AUGCUAGUGUGAGGAUAUUAGGCACAUGAGGAUCACCCAUGUAAGAUCAUGACGAUCACGCAUGAUAAGAAGGUACAUUAGCAU
apparent Kd [3]: 40 nM
apparent Kd [4]: 47 nM

GCGUCAGAAUUAAUUGUGACAGACAGAAGGCAAUAGUAUGUGACCGACAUGAGGAUCACCCAUGUUGAGGAUAUGUAUUGACAC
apparent Kd [3]: 5.68 nM
apparent Kd [4]: 7.08 nM

AAUACACAUGAGGAUCACCCAUGUCAGGAUAUGCGGAAUAAGACUUUGGUCGAUAAAUGUAGAAGGGACGUUUA
apparent Kd [3]: 34.3 nM
apparent Kd [4]: 33.4 nM

CCGUCGCACCAGAAGGCGUGAUCCACUGCGGCACGAGGAUAUGGUACAUGAGGAUCACCCAUGUCGCGAUGGAAAGCAAUCACG
apparent Kd [1]: 151 nM
apparent Kd [2]: 24.1 nM

CUUUUGUGAGGAUAUUCGUAGUAAAUAAAUAAAAUUAUUACGGAGAAGGCACAUGAGGAUCACCCAUGUUCCUU
apparent Kd [3]: 17.1 nM
apparent Kd [4]: 50.3 nM

UUCAUGUGAGGAUAUCAGUAGUAAAAAAAUAAAAUUACUACUGAGAAGGCACAUGAGGAUCACCCAUGUGUCUC
apparent Kd [3]: 22.1 nM
apparent Kd [4]: 26.6 nM

UUCCUCAUAACAUGAGGAUCACCCAUGUAUUAUUUGAUAACUGAGGAUAUACUUUUAAUGUUUAUGUAGAAGGCAGAUACAGUU
apparent Kd [3]: 89.4 nM
apparent Kd [4]: 138 nM

UUGGUAUUCGUAGGAUAUCUGUCGCCACCGUGUGGAGAAGGACGAACAUGAGGAUCACCCAUGUAUCAUGGUGUGGGCUUUGUU
apparent Kd [3]: 504 nM
apparent Kd [4]: 470 nM

ACCCAACAUGAGGAUCACCCAUGUCAGGAUAUCCAUCUAUACUCGAAAGAGUAUAGAUGGAGAAGGGACAGAGG
apparent Kd [3]: 94.8 nM
apparent Kd [4]: 92.9 nM

ACAUGCAUAGCGAUAUGAUCGAGAGAUCAUGUCGCUUUUAAAAGAAGGACAUGAGGAUCACCCAUGUAGGAUAUGGGAGCAUGA
apparent Kd [1]: 53.4 nM
apparent Kd [2]: 13.2 nM

UCAUUUCAGUAAGGAUAUUUAUUCAUGACGAUACAUGAGGAUCACCCAUGUAAAGAAGGUACUAAUACAAAUAAUGCAUUGUUC
apparent Kd [3]: 11.9 nM
apparent Kd [4]: 10.1 nM

ACAGAUCCUGACAUGAGGAUCACCCAUGUUAGAUUGUUAUGUCAGGAUAUUAUCUGGCAACCAGAUGAGAAGGGACGAUCUGUG
apparent Kd [1]: 240 nM
apparent Kd [2]: 15.5 nM

AUGCUAGUGUGAGGAUAUCAACAUGAGGAUCACCCAUGUUGGAAGUACACGACAUGCGGUACACCUGAGAAGGUACAUUAGCAU
apparent Kd [3]: 19.6 nM
apparent Kd [4]: 25.4 nM

GUCGUGUGAGGAUAUGGAUCGACGCAGUGACAGUCAGCGACCUAGAAGGCACAUGAGGAUCACCCAUGUAUGUG
apparent Kd [3]: 54.6 nM
apparent Kd [4]: 97.5 nM

AGUUGGCGAGGAUAUACAUGAGGAUCACCCAUGUGAAAUAUAAGAGUGAGGAAGAAAAGUAGAAGGCGCUGACA
apparent Kd [3]: 99.8 nM
apparent Kd [4]: 130 nM

GGUGCGUAUGUGAGGAUAUGCUGGUCCUUGGAUCGGCAGAAGGCACAUGAGGAUCACCCAUGUGGUGUCGUUCC
apparent Kd [3]: 120 nM
apparent Kd [4]: 55.4 nM

GGAUCGAGUGUGAGGAUAUACCACUGGAUACAGUGGUAGAAGGCACAUGAGGAUCACCCAUGUCUCUACGAUCC
apparent Kd [3]: 16.1 nM
apparent Kd [4]: 51.8 nM

GGAGAUACAUGAGGAUCACCCAUGUAGGAUAUCGAGUAUAUAUAUGGCGAAAGCCAUAUAUAUAUCGAGAAGGGCGUACACACC
apparent Kd [3]: 8.84 nM
apparent Kd [4]: 7.75 nM

UAUUAUAUAGAGAAGGACAUGAGGAUCACCCAUGUCGCCGGGCCCGGGAAACCGGGCCCGGCCAUGUAGGAUAUCUAUAUGGUA
apparent Kd [3]: 4.96 nM
apparent Kd [4]: 5.86 nM

CUAAAUCAUGUAGGAUAUGCAUGGCGAAGCUACGCAGAAGGACAUGAGGAUCACCCAUGUCUCUCCGUCUGCAUACAGACGGAG
apparent Kd [3]: 20.1 nM
apparent Kd [4]: 123 nM
